From ChEMBL document CHEMBL1136933 (J Med Chem, 2009) come the findings set out here.

Experiment [1] deals with T1, Muscarinic acetylcholine receptor M1 (Rattus norvegicus) (UniProt P08482).
T1 sequence (whole entry): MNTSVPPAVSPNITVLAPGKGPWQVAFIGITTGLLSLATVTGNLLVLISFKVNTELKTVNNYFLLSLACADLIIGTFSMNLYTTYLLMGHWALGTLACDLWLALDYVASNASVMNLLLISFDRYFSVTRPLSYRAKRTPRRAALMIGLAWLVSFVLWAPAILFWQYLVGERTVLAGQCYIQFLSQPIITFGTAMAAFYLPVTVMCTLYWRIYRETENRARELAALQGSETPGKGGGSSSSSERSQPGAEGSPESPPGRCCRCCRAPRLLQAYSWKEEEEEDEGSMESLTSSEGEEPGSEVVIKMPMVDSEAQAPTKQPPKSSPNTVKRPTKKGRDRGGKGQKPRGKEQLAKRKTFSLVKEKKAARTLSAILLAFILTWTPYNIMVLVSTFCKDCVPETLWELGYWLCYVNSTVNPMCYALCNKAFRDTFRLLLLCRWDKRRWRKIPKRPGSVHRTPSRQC
The experiment is described as follows: Activation of rat muscarinic M1 receptor expressed in CHO cells co-expressing Gq protein assessed as potentiation of acetylcholine-induced intracellular Ca2+ mobilization at 30 uM relative to acetylcholine. The class given is functional, cell-based. For orientation: Calcium assays in cells follow changes in intracellular calcium, usually with a dye or a luminescent sensor.

In experiment [2] the target is T2, Muscarinic acetylcholine receptor M1 (Rattus norvegicus, UniProt P08482).
T2 sequence (P08482 whole entry): T1 sequence (whole entry)
The experiment is described as follows: Activation of rat muscarinic M1 receptor expressed in CHO cells co-expressing Gq protein assessed as potentiation of acetylcholine-induced intracellular Ca2+ mobilization. The class given is functional, cell-based.

Experiment [3] deals with T3, Muscarinic acetylcholine receptor M5 (Homo sapiens, UniProt P08912).
T3 sequence (P08912 whole entry): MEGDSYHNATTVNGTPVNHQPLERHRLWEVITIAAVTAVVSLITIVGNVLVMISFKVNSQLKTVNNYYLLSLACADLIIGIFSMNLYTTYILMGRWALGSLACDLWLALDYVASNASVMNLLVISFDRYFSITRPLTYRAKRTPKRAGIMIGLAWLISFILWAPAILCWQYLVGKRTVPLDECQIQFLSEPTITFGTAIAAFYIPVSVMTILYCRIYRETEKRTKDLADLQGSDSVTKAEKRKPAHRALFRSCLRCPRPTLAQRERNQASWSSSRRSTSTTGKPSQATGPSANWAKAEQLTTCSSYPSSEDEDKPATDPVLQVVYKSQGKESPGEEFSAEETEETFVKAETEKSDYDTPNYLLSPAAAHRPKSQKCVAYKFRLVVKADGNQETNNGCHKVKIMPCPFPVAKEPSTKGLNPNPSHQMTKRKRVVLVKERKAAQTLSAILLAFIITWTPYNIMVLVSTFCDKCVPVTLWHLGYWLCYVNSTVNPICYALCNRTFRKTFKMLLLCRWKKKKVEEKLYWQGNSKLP
As to the kind of experiment: Activation of human muscarinic M5 receptor expressed in CHO cells coexpressing Gq protein assessed as potentiation of acetylcholine-induced intracellular Ca2+ mobilization. It counts as functional, cell-based.

The target of experiment [4] is T4, Muscarinic acetylcholine receptor M5 (Homo sapiens) (UniProt P08912).
T4 sequence (whole entry): T3 sequence (P08912 whole entry)
As to the kind of experiment: Activation of human muscarinic M5 receptor expressed in CHO cells coexpressing Gq protein assessed as potentiation of acetylcholine-induced intracellular Ca2+ mobilization at 30 uM relative to acetylcholine. It counts as functional, cell-based.

The target of experiment [5] is T5, Muscarinic acetylcholine receptor M2 (Rattus norvegicus, UniProt P10980).
T5 sequence (P10980 whole entry): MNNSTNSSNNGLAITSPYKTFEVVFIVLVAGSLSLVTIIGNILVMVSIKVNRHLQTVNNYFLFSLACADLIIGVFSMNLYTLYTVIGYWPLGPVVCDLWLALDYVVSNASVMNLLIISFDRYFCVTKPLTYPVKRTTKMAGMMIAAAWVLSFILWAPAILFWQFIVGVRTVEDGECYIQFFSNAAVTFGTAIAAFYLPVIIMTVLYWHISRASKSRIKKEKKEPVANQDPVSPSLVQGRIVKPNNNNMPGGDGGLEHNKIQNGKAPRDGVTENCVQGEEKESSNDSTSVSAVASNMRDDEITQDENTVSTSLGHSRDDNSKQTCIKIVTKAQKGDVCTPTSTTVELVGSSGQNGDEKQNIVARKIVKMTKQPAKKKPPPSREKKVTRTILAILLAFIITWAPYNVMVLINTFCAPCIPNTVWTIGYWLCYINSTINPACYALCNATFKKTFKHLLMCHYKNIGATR
As to the kind of experiment: Activation of rat muscarinic M2 receptor expressed in CHO cells co-expressing chimeric Gqi5 protein assessed as potentiation of acetylcholine-induced intracellular Ca2+ mobilization. It counts as functional, cell-based. Put shortly: (§1)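 Calcium flux assay. Stable CHO lines were seeded at 5 × 10^4 cells/well (M1, M3, M5) or 6 × 10^4 cells/well (Gqi5 M2, M4) and grown overnight at 37 °C, 5% CO2. Cells were loaded 1 h at 37 °C with 2 µM Fluo-4 AM. […] At least three independent determinations, each in duplicate or more.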

Experiment [6] has as its target T6, Muscarinic acetylcholine receptor M3 (Homo sapiens, UniProt P20309). The experiment is described as follows: Activation of human muscarinic M3 receptor expressed in CHO cells coexpressing Gq protein assessed as potentiation of acetylcholine-induced intracellular Ca2+ mobilization. The class given is functional, cell-based. Put shortly: as §1
Target sequence in this assay (P20309 whole entry): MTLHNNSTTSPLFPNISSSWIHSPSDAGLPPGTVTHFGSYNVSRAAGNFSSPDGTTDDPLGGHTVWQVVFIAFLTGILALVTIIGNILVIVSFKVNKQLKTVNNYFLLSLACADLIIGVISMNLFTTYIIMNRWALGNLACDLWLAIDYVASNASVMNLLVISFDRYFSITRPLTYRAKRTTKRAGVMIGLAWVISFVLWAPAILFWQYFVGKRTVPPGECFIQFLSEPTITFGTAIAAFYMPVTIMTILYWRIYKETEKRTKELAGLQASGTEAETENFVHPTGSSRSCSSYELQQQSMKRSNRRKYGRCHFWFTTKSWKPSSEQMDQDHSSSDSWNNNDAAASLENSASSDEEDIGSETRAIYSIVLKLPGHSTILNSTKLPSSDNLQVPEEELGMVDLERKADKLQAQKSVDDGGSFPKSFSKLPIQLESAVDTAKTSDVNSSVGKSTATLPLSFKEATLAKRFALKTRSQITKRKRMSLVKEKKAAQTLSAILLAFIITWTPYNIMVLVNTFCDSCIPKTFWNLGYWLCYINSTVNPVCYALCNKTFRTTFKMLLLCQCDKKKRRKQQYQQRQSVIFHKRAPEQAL
Experiment [7] deals with T7, Muscarinic acetylcholine receptor M4 (Rattus norvegicus, UniProt P08485).
T7 sequence (P08485 whole entry): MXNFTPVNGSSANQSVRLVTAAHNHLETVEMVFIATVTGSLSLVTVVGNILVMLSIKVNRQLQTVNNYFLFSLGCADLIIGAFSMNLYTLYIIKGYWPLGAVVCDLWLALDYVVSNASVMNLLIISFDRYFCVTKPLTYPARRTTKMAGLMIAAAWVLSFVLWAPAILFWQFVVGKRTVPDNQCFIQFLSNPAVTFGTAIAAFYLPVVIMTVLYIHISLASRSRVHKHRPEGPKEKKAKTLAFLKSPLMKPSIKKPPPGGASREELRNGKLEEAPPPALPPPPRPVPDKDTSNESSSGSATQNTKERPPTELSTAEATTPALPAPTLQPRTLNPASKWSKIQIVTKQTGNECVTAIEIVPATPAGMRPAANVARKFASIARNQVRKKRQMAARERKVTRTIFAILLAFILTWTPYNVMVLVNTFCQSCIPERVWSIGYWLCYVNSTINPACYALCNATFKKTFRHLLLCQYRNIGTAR
As to the kind of experiment: Activation of rat muscarinic M4 receptor expressed in CHO cells coexpressing chimeric Gqi5 protein assessed as potentiation of acetylcholine-induced intracellular Ca2+ mobilization. The class given is functional, cell-based. Summed up:
as §1

Experiment [8] addresses T6, Muscarinic acetylcholine receptor M3. The experiment is described as follows: Activation of human muscarinic M3 receptor expressed in CHO cells coexpressing Gq protein assessed as potentiation of acetylcholine-induced intracellular Ca2+ mobilization at 30 uM relative to acetylcholine. It counts as functional, cell-based.
Target sequence in this assay (P20309 whole entry, looked up): as the sequence (P20309 whole entry) above
The target of experiment [9] is T8, Muscarinic acetylcholine receptor M2 (Rattus norvegicus) (UniProt P10980).
T8 sequence (whole entry): T5 sequence (P10980 whole entry)
The experiment is described as follows: Activation of rat muscarinic M2 receptor expressed in CHO cells coexpressing chimeric Gqi5 protein assessed as potentiation of acetylcholine-induced intracellular Ca2+ mobilization at 30 uM relative to acetylcholine. The class given is functional, cell-based.

The target of experiment [10] is T4, Muscarinic acetylcholine receptor M5 (Homo sapiens). The experiment is described as follows: Inhibition of [3H]NMS binding to human muscarinic M5 receptor expressed in CHO cells coexpressing Gq protein at 30 uM by scintillation counting. It counts as cell-based.

Each structure is given as a SMILES string.

In general, EC50 refers to the concentration at which the effect is half-maximal. For the molecule `O=C1C(=O)N(Cc2ccc(OC(F)(F)F)cc2)c2ccc(OC(F)(F)F)cc21`, the %max in experiment [1] came out at 13.8%; in experiment [4], 58.9%. The concentration for a half-maximal effect (EC50) in experiment [2] is over 30 µM; in [3], 1.86 µM.
The corresponding values for `O=C1C(=O)N(Cc2ccc(Br)cc2)c2c(F)cccc21` are 62.7%, 51.7%, 3.99 µM and 1.93 µM.
The corresponding values for `O=C1C(=O)N(Cc2ccccc2C(F)(F)F)c2ccc(F)cc21` are 47.8%, 36.1%, 6.21 µM and 4.09 µM.
For `O=C1C(=O)N(Cc2ccc(C(F)(F)F)cc2)c2c(Cl)cccc21`, the EC50 in experiment [5] (read-out: EC50) was 2.84 µM; in experiment [2], 3.2 µM; in experiment [6], 2.22 µM; in experiment [3], 2.11 µM; in experiment [7] (read-out: EC50) it was over 10 µM. Besides, the %max in experiment [1] amounted to 67%; in experiment [8], 78%; in experiment [4], 70.8%; in experiment [9], 55%.
On to `COc1ccc(CN2C(=O)C(=O)c3ccccc32)cc1`, for which the %max in [1] was 43.6%; in [4], 29.2%. In addition, the EC50 is over 10 µM in [2] and over 30 µM in [3].
The corresponding values for `O=C1C(=O)N(Cc2ccc(C(F)(F)F)cc2)c2ccc(OC(F)(F)F)cc21` are 25.7%, 67.2%, 7.09 µM and 1.85 µM.
As for `O=C1C(=O)N(Cc2ccccc2C(F)(F)F)c2c(F)cccc21`, the %max turned out to be 41.3% in experiment [1] and 30.9% in experiment [4]. The EC50 in [2] and in experiment [3] was over 30 µM throughout.
Turning to `O=C1C(=O)N(Cc2ccc(Br)cc2F)c2ccc(OC(F)(F)F)cc21`, the %max in [1] was 11.6%; in [4] it was 36.4%. For the same molecule, the EC50 in experiment [2] is over 30 µM; in experiment [3], over 10 µM.
The term inhibition denotes the percentage by which the read-out fell short of the control. Higher therefore signals a response far below the control. Take `O=C1C(=O)N(Cc2ccc(Br)cc2)c2ccccc21`: the 50% effective concentration (EC50) result was “Not Active” in experiment [5] (cho); 6.04 µM in experiment [2]; 6.38 µM in experiment [6]; 4.08 µM in experiment [3]; “Not Active” in experiment [7] (cho). The figures for the %max in experiment [1], in experiment [8] and in experiment [4] were 82.4%, 65.5% and 74.4%, respectively. The same molecule gave an inhibition in experiment [10] of 50%.
Consider `O=C1C(=O)N(Cc2ccccc2Cl)c2ccc(OC(F)(F)F)cc21`, for which the %max was 12.3% in experiment [1] and 51.9% in experiment [4]. Moreover, the half-maximal effective concentration (EC50) was over 30 µM in experiment [2] and 4.07 µM in [3].
The corresponding values for `O=C1C(=O)N(Cc2ccc(C(F)(F)F)cc2)c2c(F)cccc21` are 60.9%, 71.1%, 5.18 µM and 3.26 µM.
The corresponding values for `COc1ccc(CN2C(=O)C(=O)c3cccc(Cl)c32)cc1` are 49.4%, 30.3%, 5.38 µM and 3.96 µM.
Consider `O=C1C(=O)N(Cc2ccc(Br)cc2F)c2ccccc21`, for which the %max in experiment [1] stood at 49.2%; in experiment [4], 48.5%.
Regarding `Cc1ccccc1CN1C(=O)C(=O)c2cc(OC(F)(F)F)ccc21`, the %max in experiment [1] came to 26.2%; in [4], 60%. The half-maximal effective concentration (EC50) is over 30 µM in experiment [2] and 3.28 µM in experiment [3].
On to `Cc1cccc2c1N(Cc1ccccc1F)C(=O)C2=O`, for which the %max in [1] worked out at 24.9%; in experiment [4], 24.6%.
`COc1cccc(CN2C(=O)C(=O)c3cc(F)ccc32)c1`: the %max in experiment [1] was 32.3%; in [4], 41.6%.
Consider `COc1cccc(CN2C(=O)C(=O)c3c(Cl)ccc(Cl)c32)c1`, for which the %max in [1] was 13.3%; in experiment [4], 35.1%. Moreover, the values for the EC50 in experiment [2] and in [3] were over 30 µM and 7.15 µM, respectively.
Regarding `Cc1ccccc1CN1C(=O)C(=O)c2ccccc21`, the values for the %max in experiment [1] and in experiment [4] were 43.2% and 36.3%, respectively.
Take `O=C1C(=O)N(Cc2ccccc2Cl)c2c(Cl)ccc(Cl)c21`: the results for the %max in experiment [1] and in [4] were 13.1% and 18.9%, respectively.
For `O=C1C(=O)N(Cc2ccc(C(F)(F)F)cc2)c2ccc(Cl)cc21`, the results for the %max in experiment [1] and in experiment [4] were 44.1% and 67.4%, respectively.
The corresponding values for `Cc1ccc2c(c1)C(=O)C(=O)N2Cc1ccccc1C(F)(F)F` are 17.8% and 30.6%.
With `O=C1C(=O)N(Cc2ccc(Br)cc2F)c2c(Cl)cccc21`, the 50% effective concentration (EC50) in experiment [3] was 4.66 µM.
On to `COc1cccc(CN2C(=O)C(=O)c3cc(OC(F)(F)F)ccc32)c1`, for which the %max was 28.6% in experiment [1] and 70.1% in experiment [4]. Moreover, the results for the 50% effective concentration (EC50) in experiment [2] and in experiment [3] were over 30 µM and 1.7 µM, respectively.
Regarding `O=C1C(=O)N(Cc2c(F)cccc2F)c2ccc(OC(F)(F)F)cc21`, the %max in experiment [1] stood at 13.6%; in [4], 29.8%.
As for `COc1cccc(CN2C(=O)C(=O)c3cccc(F)c32)c1`, the values for the %max in [1] and in experiment [4] were 51.1% and 52%, respectively.
As for `O=C1C(=O)N(Cc2ccc(C(F)(F)F)cc2)c2ccccc21`, the half-maximal effective concentration (EC50) in experiment [3] came to 3.19 µM.
On to `COc1ccc(CN2C(=O)C(=O)c3cc(F)ccc32)cc1`, for which the %max came to 41.1% in experiment [1] and 38.3% in experiment [4].
